One may read the pIC50 as the negative decadic logarithm of the IC50, by convention in mol/L.

pIC50: −log10 of the molar value.

For this experiment, the target named is Mitochondrial complex I; NADH oxidoreductase (Bos taurus, UniProt P25708+P52505). Kind of experiment: Inhibition of NADH-ubiquinone oxidoreductase assessed as NADH oxidase activity in bovine heart submitochondrial particles. The procedure, abridged: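 Bovine heart submitochondrial particles (sonicated mitochondria isolated by differential centrifugation) in air-saturated 75 mM sodium potassium phosphate, pH 7.4, with 1 mM each EDTA and MgCl2, at 30 °C and 42–219 µg/mL protein. Compounds added in methanol (≤2% v/v) and preincubated 4 min. The reaction is started with 0.16 mM NADH (final). Oxidation is followed over 4 min as A340 decrease. Means of 2–4 independent experiments.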
Sequence of Mitochondrial complex I; NADH oxidoreductase (P25708 21-464 limits assumed, other chains not shown): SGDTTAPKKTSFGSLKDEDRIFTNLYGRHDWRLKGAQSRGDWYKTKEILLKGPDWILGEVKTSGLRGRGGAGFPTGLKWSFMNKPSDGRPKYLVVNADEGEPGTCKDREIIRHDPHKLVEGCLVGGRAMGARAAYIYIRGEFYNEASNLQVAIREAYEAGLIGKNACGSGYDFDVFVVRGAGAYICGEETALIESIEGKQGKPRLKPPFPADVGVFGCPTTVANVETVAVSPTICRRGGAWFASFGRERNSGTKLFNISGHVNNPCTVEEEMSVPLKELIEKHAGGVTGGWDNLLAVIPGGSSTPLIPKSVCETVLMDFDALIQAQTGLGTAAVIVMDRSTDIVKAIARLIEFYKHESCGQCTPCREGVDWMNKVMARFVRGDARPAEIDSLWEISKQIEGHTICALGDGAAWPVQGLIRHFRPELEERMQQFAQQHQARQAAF

Regarding `CCCC1(O)C(=O)C(C)C(=O)N=C1C=CC(C)C/C=C/C(C)C` (configuration not stated) [IROMYCIN E], the pIC50 was < 4.60.
For `CCCC1C(=O)C(C)(O)C(=O)N=C1C=CC(C)C/C=C/C(C)C` (configuration not stated) [IROMYCIN F], the pIC50 was < 4.60.
